Screens deposited in PubChem BioAssay by several laboratories.
Sampled rows, rich in hits. Any-hit rate of the full collection: about 2.7%.
MC4R ag barr: human MC4R agonism via beta-arrestin; P32245; U2OS MC4R beta-arrestin complementation, luminescence; percent of melanotan II response, DMSO zero; activation, % at 8.9 µM; actives 0.98% (n = 360,000);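 active = activation above a per-plate cutoff, the mean activation of sample wells on that plate plus 3 SD, cut at about 8% in these data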
NTR1 agonist: agonists of human neurotensin receptor NTR1 | activation, % at 20 µM | P30989 | actives 0.17% (n = 330,000) | NTR1-U2OS beta-arrestin-GFP spot imaging, agonist mode;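 active = activation at or above 40% of the spot to cytoplasm intensity ratio, with at least 20 cells analyzed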
Target sequence (P30989 whole entry, looked up): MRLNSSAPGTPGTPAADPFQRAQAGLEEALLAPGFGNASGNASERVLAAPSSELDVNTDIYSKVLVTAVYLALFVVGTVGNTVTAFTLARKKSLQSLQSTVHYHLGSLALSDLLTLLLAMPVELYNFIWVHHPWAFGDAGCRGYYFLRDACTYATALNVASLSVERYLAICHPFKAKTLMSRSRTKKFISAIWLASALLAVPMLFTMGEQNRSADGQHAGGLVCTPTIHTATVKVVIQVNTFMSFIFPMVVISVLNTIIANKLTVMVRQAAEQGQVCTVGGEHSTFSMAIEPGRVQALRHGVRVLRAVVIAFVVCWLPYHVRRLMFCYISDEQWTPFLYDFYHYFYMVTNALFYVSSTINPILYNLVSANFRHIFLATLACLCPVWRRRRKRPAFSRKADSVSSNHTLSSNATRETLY
m5-HT2A agonist: activates the mouse 5-HT2A serotonin receptor; P35363; CHO-K1 mHTR2A beta-arrestin complementation, luminescence; percent of 30 µM serotonin response; activation, % at 7.6 µM; actives 0.66% (n = 360,000); AID 624169;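 active = activation above a run cutoff, the mean activation of all tested compounds plus 3 SD, cut at about 14% in these data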
MC4R antag cAMP: blocks human MC4R cAMP signaling; MC4R-expressing cells, MTII-stimulated cAMP, LANCE TR-FRET; inhibition, % at 6.5 µM; actives 0.48% (n = 360,000);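 active = inhibition above its plate's cutoff, the mean of tested wells on that plate plus 3 SD, cut at about 29% in these data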
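System: U2OS cells stably expressing human melanocortin 4 receptor (MC4R). Reagent: Melanotan II challenge after compound preincubation. Doses: 6.5 µM. Times: 30-min compound, 1-h challenge, 1-h detection, room temperature. Measured by: TR-FRET with Eu-cAMP and labeled anti-cAMP, 671 nm. Replicates: singlicate.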
PREPL inhibitor: inhibitors of human prolyl oligopeptidase-like enzyme PREPL; recombinant PREPL, fluorescence polarization activity-based probe; inhibition, % at 5.96 µM; actives 0.68% (n = 320,000); AID 2751; in the data active = inhibition above about 43%
Lipid droplet: modulators of hepatic lipid droplet formation. AML12 mouse hepatocytes, oleate lipid droplets, BODIPY imaging. inhibition, % at 6.5 µM. actives 0.4% (n = 240,000). AID 1656;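 active = lipid droplet intensity inhibited by at least 50%, with more than 500 cells counted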
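Assay system: AML12 hepatocytes (mouse) / Also added: 100 µM oleic acid challenge / Times: overnight treatment with compound plus oleate / Detection: high-content imaging of BODIPY-stained droplets and DAPI nuclei / Evaluation: % inhibition of lipid droplet signal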
MOR ag counter: activates human mu opioid receptor in HTR2A counterscreen | activation, % at 9.3 µM | actives 5.3% (n = 2,300) | U2OS OPRM1 beta-arrestin PathHunter, luminescence; DMSO 0%, DAMGO 9.3 µM 100% | AID 624380 | shares compounds with m5-HT2A agonist;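 active = mean activation above the mean of DMSO-only wells plus 3 SD, cut at about 0.5% in these data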
m5-HT2A ag conf: confirmation of mouse HTR2A serotonin receptor agonists | actives 19% (n = 2,300) | CHO-K1 PathHunter beta-arrestin recruitment, luminescence; DMSO 0%, 30 µM serotonin 100% | shares compounds with m5-HT2A agonist | activation, % at 7.6 µM;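 active = mean activation across triplicates above the hit threshold derived in the original primary screen, cut at about 15% in these data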
Numbers stand for hits; - = inactive; . = no result shown; ! = not confirmed by another sample.

SMILES | MC4R ag barr | NTR1 agonist | m5-HT2A agonist | MC4R antag cAMP | PREPL inhibitor | Lipid droplet | MOR ag counter | m5-HT2A ag conf
CC(C)(C)c1ccc(Cc2n[nH]c(=S)[nH]c2=O)cc1 | - | - | 15 | - | - | - | - | -
O=S(=O)(N1CCCCC1)N1CCCN(S(=O)(=O)N2CCCCC2)CC1 | - | - | 15.2 | - | - | - | - | -
CC(Oc1cccc(F)c1)C(=O)Nc1ccc(N2CCOCC2)cc1 (stereo unspecified) | - | - | - | - | - | . | . | .
COC(=O)c1cccc(NC(=O)c2ccc3c(c2)C(=O)N(Cc2cccnc2)C3=O)c1C | - | - | - | - | - | - | . | .
COc1cccc(NC(=S)N2CCN(c3ccc([N+](=O)[O-])cc3)CC2)c1 | - | - | - | - | - | - | . | .
COC(=O)c1ccc(NC(=O)CCN2C(=O)C3CC=CCC3C2=O)cc1 (stereo unspecified) | - | - | - | - | - | . | . | .
COc1cccc(CNS(=O)(=O)c2cc3c4c(c2)CCN4C(=O)CC3)c1 | - | - | 18 | - | - | . | - | -
O=C(O)C1C2CCC(C2)C1C(=O)NCCc1cccc(Cl)c1 (stereo unspecified) | - | - | 24 | - | - | - | - | -
Cc1ccc([C@@H]2[C@@H]3C(=O)N(C)C(=O)[C@@H]3[C@]3(C)C(=O)N(Cc4ccccn4)CC(=O)N23)o1 | - | - | 16.6 | - | - | - | - | -
Cc1ccc(Cn2c(C)c(C(=O)NCc3cccc(C(F)(F)F)c3)sc2=O)cc1 | - | . | - | - | . | . | . | .
Cc1nc2c(cc1NC(=O)C(C)(C)C)nc(C)n2Cc1ccccc1 | - | - | 20 | - | - | - | - | -
O=C(CCCn1c(=O)oc2ccccc21)N1CCN(c2ccc(F)cc2)CC1 | - | - | - | - | - | - | . | .
C=CCC[C@@H](Cc1ccc(F)cc1)C(=O)OC[C@H](Cc1c[nH]c2ccccc12)NC(=O)[C@@H](CC=C)CC(=O)N[C@H](CO)Cc1ccccc1 | - | - | - | - | - | . | . | .
C[C@@H]1C=C(C(=O)N2CCOCC2)O[C@H](OCc2ccc(CO)cc2)C1 | - | - | - | - | - | - | . | .
Cc1cccc(C)c1NC(=O)c1sc(Cl)nc1C | - | - | - | - | - | - | . | .
O=C(Oc1ccc2c(-c3ccccc3)cc(=O)oc2c1)c1cccs1 | - | - | - | - | - | - | . | .
Cc1cc(NC(=O)c2ccc([N+](=O)[O-])cc2Cl)no1 | - | - | - | - | - | - | . | .
COc1ccc2nc(C)cc(Nc3ccc(N4CCN(C)CC4)cc3)c2c1 | - | - | - | - | - | - | . | .
CS(=O)(=O)N1CCC(C(=O)Nc2cccc(C(F)(F)F)c2)CC1 | - | - | - | - | - | . | . | .
COCCn1c(=O)[nH]c2cc(C(=O)Nc3ccc(OC)c(Cl)c3)ccc2c1=O | - | - | - | - | - | - | . | .
COC(=O)C1=C(Cn2cnc3ccccc32)NC(=O)NC1c1cc(C)ccc1C (stereo unspecified) | - | - | 73 | - | - | - | . | 46
COc1ccc(-n2cc(-c3ccccc3)[n+]3c2CCCCC3)cc1 | - | - | - | - | - | - | . | .
O=C(N/N=C/c1ccc(Cl)cc1Cl)c1cccc(F)c1 | - | - | - | - | - | . | . | .
COc1ccc(Nc2nc(N)c([N+](=O)[O-])c(NCCO)n2)cc1 | - | - | - | - | - | - | . | .
COc1ccccc1CNC(=O)C1CCC1 | - | - | 15 | - | - | - | - | -
SMILES | MC4R ag barr | NTR1 agonist | m5-HT2A agonist | MC4R antag cAMP | PREPL inhibitor | Lipid droplet | MOR ag counter | m5-HT2A ag conf
COc1ccc(CN(CCN(C)C)c2ccccn2)cc1 | - | - | - | - | - | - | . | .
Cc1cc(S(=O)(=O)NCCCN2CCOCC2)ccc1Br | - | - | - | - | - | . | . | .
CCOC(=O)C1CCN(Cc2cnc(NC(=O)OC)s2)CC1 | - | - | 15.7 | - | - | . | - | 22.6
CC(=O)c1c(C)[nH]c(C(=O)Nc2ccccn2)c1C | - | - | 15 | - | - | - | - | -
Cc1ccc(NC(=O)COC(=O)CN2C(=O)NC(C)(C)C2=O)cc1S(=O)(=O)N1CCOCC1 | - | - | 24 | - | - | - | - | -
Cc1ccsc1CN1CCN(c2ccccn2)CC1 | - | - | 34.8 | - | - | - | - | 97.9
COc1ccc(CNC(=O)Cc2c(C(=O)O)[nH]c3ccccc23)cc1 | - | - | - | - | - | . | . | .
C=CCOc1ccccc1CN1CCCN(C)CC1 | - | - | - | - | - | - | . | .
OCCN1CCN(c2ncnc3scc(-c4ccc(F)cc4)c23)CC1 | - | - | 15.8 | - | . | - | - | -
CCOC(=O)Nc1nnc(/C=C/c2ccc(OC)cc2)s1 | - | - | - | - | - | - | . | .
CC(C)NC(=O)NC(=O)COC(=O)c1ncc(Cl)c(Cl)c1Cl | - | - | - | - | - | - | . | .
CCn1c(C2CC(=O)N(Cc3ccccc3)C2)nc2ccccc21 (stereo unspecified) | - | - | 41 | - | - | - | - | -
Cc1noc(C)c1NC(=O)N(C)C[C@@H]1Oc2ncc(Br)cc2C(=O)N([C@@H](C)CO)C[C@@H]1C | - | . | - | - | . | . | . | .
COc1cc(C)c(S(=O)(=O)NCc2ccc3c(c2)OCO3)cc1C | - | - | 29 | - | - | . | - | -
CCC(C(=O)N1CCN(S(=O)(=O)c2ccc(F)cc2)CC1)c1ccccc1 (stereo unspecified) | - | - | - | - | - | . | . | .
COc1ccc(/C=N/Nc2nc3ccccc3[nH]2)cc1OC | - | - | - | - | - | - | . | .
C=C(C)c1cccc(C(C)(C)NC(=O)Nc2ccc(OC)nc2)c1 | - | - | 44.9 | - | - | - | - | 16.4
Cc1ccccc1-n1c(SC(C)C(=O)NCC2CCCO2)nnc1-c1ccncc1 (stereo unspecified) | - | . | 15 | - | . | . | - | -
O=C(Nc1ccc(Cl)cc1)Nc1nc(-c2ccccc2O)cs1 | - | - | 14 | - | - | - | - | -
CS(=O)(=O)N1CCC(C(=O)Nc2cc(C(F)(F)F)ccc2Cl)CC1 | - | - | - | - | - | - | . | .
CCOc1ccc(-c2[nH]ncc2-c2ccc(OC)c(OC)c2)c(O)c1 | - | - | - | - | - | . | . | .
COc1cc2cccc(OC)c(=O)c2c(O)c1OC | - | - | - | - | - | - | . | .
CCN(CC)C(=O)c1c(-c2ccccc2)oc2ccc(OC)cc12 | - | - | 15 | - | - | - | - | -
CCCCN(C=O)c1c(CC)nc2c(OCC(=O)N3CCOCC3)cccn12 | - | . | 16.4 | - | . | . | - | -
